Measurements published in ChEMBL document CHEMBL4359917, “Design, synthesis, and biological evaluation of novel benzodiazepine derivatives as anticancer agents through inhibition of tubulin polymerization in vitro and in vivo” (Eur J Med Chem, 2019).
Activity calls are given as the source filed them. The calls are words filed in the database; no cut-off is given here.

What was measured:
A549 [1] = assay: Induction of apoptosis in human A549 cells assessed as late apoptotic cells at 10 nM after 24 hrs by annexin V-FITC/propidium iodide staining based flow cytometry (reference value: 0.02 %); format: functional
Summary of the method: (§1)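 A549 cells treated at 1, 5 or 10 nM for 24 or 48 h, then analysed by flow cytometry. Quadrants: upper left necrotic, upper right late apoptotic, bottom left live, bottom right early apoptotic. Three experiments; representative results shown.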

[2] = Metabolic stability in Sprague-Dawley rat liver microsomes assessed as parent compound remaining after 30 mins in presence of NADPH by HPLC-UV-MS analysis; format: ADME, Microsome; details: read-out: Stability
Summary of the method: (§2)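 Compound incubated with rat liver microsomes in buffer containing an NADPH regenerating system. Percentage of parent remaining was determined at time points up to 180 min, and half-life was derived.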

MDA-MB-231 = assay: Antiproliferative activity against human MDA-MB-231 cells assessed as cell growth inhibition measured after 48 hrs by MTT assay; format: functional, cell-based; details: MDA-MB-231, 48 h
Summary of the method: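 Cancer cell lines exposed to compounds for 48 h; viability read by MTT assay. IC50 reported as mean ± SD from at least three independent experiments.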

A549 [3] = assay: Cell cycle arrest in human A549 cells assessed as increase in cell accumulation at G2/M phase at 1 to 10 nM by RNase/propidium iodide staining based flow cytometry analysis; format: functional; details: TDE = time-dependent effect
[4] = Half-life in Sprague-Dawley rat liver microsomes in presence of NADPH by HPLC-UV-MS analysis; format: ADME, Microsome; summary of the method: as §2
A549 [5] = assay: Induction of apoptosis in human A549 cells assessed as necrotic cells at 10 nM after 24 hrs by annexin V-FITC/propidium iodide staining based flow cytometry (reference value: 0.03 %); format: functional; summary of the method: as §1
A549 [6] = assay: Induction of apoptosis in human A549 cells assessed as live cells at 5 nM after 48 hrs by annexin V-FITC/propidium iodide staining based flow cytometry (reference value: 99.75 %); format: functional; summary of the method: as §1
A549 [7] = assay: Cell cycle arrest in human A549 cells assessed as appearance of hypodiploid DNA content at sub G1 phase at 1 to 10 nM after 48 hrs by RNase/propidium iodide staining based flow cytometry analysis; format: functional
A549 [8] = assay: Induction of apoptosis in human A549 cells assessed as necrotic cells at 5 nM after 24 hrs by annexin V-FITC/propidium iodide staining based flow cytometry (reference value: 0.03 %); format: functional; summary of the method: as §1
A549 [9] = assay: Disruption of microtubule organization in human A549 cells assessed as appearance of dotted disorder formations at 10 nM measured after 24 hrs by immunofluorescence laser confocal microscopy analysis; format: functional, cell-based
Summary of the method: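 A549 cells plated in confocal dishes and exposed to DMSO or compound at 1, 5 or 10 nM for 24 h. Cells were fixed, immunostained for microtubules and imaged by laser confocal microscopy. Performed three times.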

A549 [10] = assay: Induction of apoptosis in human A549 cells assessed as early apoptotic cells at 10 nM after 48 hrs by annexin V-FITC/propidium iodide staining based flow cytometry (reference value: 0.19 %); format: functional; summary of the method: as §1

`COc1ccc2c(c1O)NC(=O)CN=C2c1cc(OC)c(OC)c([Se]C)c1` gave an Activity (A549 [1]) of 0.13%, a remaining at 0.5 h [2] of 95.6% and an IC50 (MDA-MB-231) of 15.5 nM. For the same molecule, the Activity (A549 [3]) was “Tde”, the half-life [4] was 2.69 h and the Activity (A549 [5]) was 0.09%. For the same molecule, the Activity (A549 [6]) was 57.32%, the Activity (A549 [7]) was “Active” and the Activity (A549 [8]) was 0.03%. The Activity (A549 [9]) was “Active” and the Activity (A549 [10]) was 65.4%.
